ChEMBL document CHEMBL2331390, “Telomere shortening and cell senescence induced by perylene derivatives in A549 human lung cancer cells” (Bioorg Med Chem, 2013)
Calls of active or inactive are those of the source. The rule behind the calls is not given here.

What was measured:
Homo sapiens [1] = organism: Homo sapiens; test: Binding affinity to human telomeric 5'-AGATAGTTAGGGTTAGGGTTAGGGTTAGGGTT-3' DNA assessed as induction of intramoleculsr G-quadruplex formation after 10 hrs by PAGE analysis
Procedure, shortened: (§1)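 FAM-labeled G-rich strand (2 µM) and complementary C-rich strand (2 µM) with compound in 10 mM Tris-HCl pH 7.4, 100 mM KCl. Heated to 95 °C for 5 min, slowly cooled to 55 °C, held 10 h, then cooled to 4 °C. Duplex vs G-quadruplex resolved on 16% native PAGE with 50 mM KCl (4 °C, 350 V, 10 h) and fluorescence-imaged.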

A549 [2] = test: Cytotoxicity against human A549 cells assessed as colony formation at 0.8 uM incubated for 24 days followed by subculturing in compound-free medium measured after 14 days by crystal violet staining method relative to control; assay type: functional
Procedure, shortened: (§2)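 A549 cells from the long-term culture (0.4 or 0.8 μM, medium changed every 3 days, replated every 6 days) were collected on the stated day. 2×10^3 cells seeded per 10-cm dish, fed every 4-5 days. Colonies stained with crystal violet after 14 days and counted; expressed as % of control. Controls under 25 colonies excluded. Three independent experiments.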

A549 [3] = test: Induction of senescence in human A549 cells assessed as increase in beta-galactosidase activity at 0.4 uM incubated for 54 days followed by subculturing on compound-free medium measured after 48 hrs by fluorescence microscopic analysis; assay type: functional, cell-based
Procedure, shortened: (§3)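 A549 cells from the long-term treatment replated and grown 48 h. Fixed in 2% formaldehyde/0.2% glutaraldehyde for 5 min at RT. Stained overnight with 1 mg/ml X-gal in pH 6 citrate/phosphate buffer with 5 mM ferro/ferricyanide, 150 mM NaCl, 2 mM MgCl2. Enlarged blue cells scored by microscopy.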

A549 [4] = test: Binding affinity to human TERT promoter DNA sequence in human A549 cells assessed as decrease in TERT mRNA expression at 6 uM after 24 hrs by semi-quantitative PCR analysis relative to control; assay type: cell-based; parameters: scale not given: the % may be the effect or the level left
Procedure, shortened: (§4)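 A549 cells (3.0×10^5) grown 24 h in RPMI 1640 + 10% FBS at 37 °C, 5% CO2, then exposed to compound for 24 h. Total RNA by Trizol, reverse transcribed, hTERT amplified with specific primers. Semi-quantitative and real-time SYBR Green PCR (45 cycles), standard-curve method, normalized to GAPDH. Three independent experiments.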

Homo sapiens [5] = organism: Homo sapiens; test: Binding affinity to human TERT2 5'-GGGGGCTGGGCCGGGGACCCGGGAGGGGTCGGGACGGGGCGGGG-3' DNA assessed as induction of intramolecular G-quadruplex formation at 4 uM after 10 hrs by PAGE analysis; procedure, shortened: as §1
A549 [6] = test: Binding affinity to human TERT promoter DNA sequence in human A549 cells assessed as decrease in TERT mRNA expression after 24 hrs by semi-quantitative PCR analysis; assay type: cell-based; procedure, shortened: as §4
A549 [7] = test: Antiproliferative activity against human A549 cells assessed as decrease in population doubling at 0.4 uM after 42 days; assay type: functional, cell-based
Procedure, shortened: (§5)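 A549 cells (1.5×10^5) seeded in RPMI 1640 + 10% FBS with 0.4 or 0.8 μM perylene or medium only. Medium changed every 3 days. Every 6 days, at confluence, cells were trypsinized, counted by hemocytometer and replated at 1.5×10^5. Population doublings n = (log Pn − log P0)/log 2, cumulated against time. Three independent experiments.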

A549 [8] = test: Antiproliferative activity against human A549 cells assessed as cell division arrest at 0.8 uM measured on day 36; assay type: functional, cell-based; procedure, shortened: as §5
A549 [9] = test: Binding affinity to human TERT promoter DNA sequence in human A549 cells assessed as telomere restriction fragment length at 0.4 uM after 54 days by TeloTAGGG-based chemiluminescence assay (reference value: 3.6 kb); assay type: cell-based
Procedure, shortened: (§6)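 Genomic DNA from A549 cells kept long-term with 0.4 or 0.8 μM compound (medium changed every 3 days, replated every 6 days). DNA isolated with DNAzol. 2 µg digested with RsaI/HinfI, run on 0.8% agarose, Southern-blotted, hybridized with DIG-labeled telomeric probe, anti-DIG alkaline phosphatase, chemiluminescence. Mean TRF = Σ(ODi)/Σ(ODi/Li).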

[10] = Binding affinity to TSG4 primer DNA (unknown origin) assessed as inhibition of telomerase-mediated extension of primer […] by fluorescence-based TRAP assay
Procedure, shortened: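 Cell-free TRAP. Compound preincubated with TSG4 primer in telomerase buffer (20 mM Tris-HCl pH 7.4, 1.5 mM MgCl2, 63 mM KCl, 1 mM EGTA, 200 µM dNTPs) at 37 °C for 2 h. Crude telomerase (50 ng) from telomerase-transfected HEK293T added, 30 °C for 30 min. Compound removed by phenol-chloroform, products ethanol-precipitated, PCR with FAM-tagged primer, 8% native PAGE, phosphoimaging. IC50 ± SD from three experiments.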

A549 [11] = test: Binding affinity to human TERT promoter DNA sequence in human A549 cells assessed as telomere restriction fragment length at 0.4 uM after 24 days by TeloTAGGG-based chemiluminescence assay (reference value: 3.6 kb); assay type: cell-based; procedure, shortened: as §6
A549 [12] = test: Binding affinity to human TERT promoter DNA sequence in human A549 cells assessed as telomere restriction fragment length at 0.8 uM after 30 days by TeloTAGGG-based chemiluminescence assay (reference value: 3.6 kb); assay type: cell-based; procedure, shortened: as §6
A549 [13] = test: Binding affinity to human TERT promoter DNA sequence in human A549 cells assessed as telomere restriction fragment length at 0.4 uM after 6 days by TeloTAGGG-based chemiluminescence assay (reference value: 3.6 kb); assay type: cell-based; procedure, shortened: as §6
A549 [14] = test: Induction of senescence in human A549 cells assessed as cell enlargement at 0.4 uM incubated for 54 days followed by subculturing on compound-free medium measured after 48 hrs by fluorescence microscopic analysis; assay type: functional, cell-based; procedure, shortened: as §3
A549 [15] = test: Cytotoxicity against human A549 cells assessed as colony formation at 0.4 uM incubated for 24 days followed by subculturing in compound-free medium measured after 14 days by crystal violet staining method relative to control; assay type: functional; procedure, shortened: as §2
A549 [16] = test: Cytotoxicity against human A549 cells assessed as colony formation at 0.4 uM incubated for 54 days followed by subculturing in compound-free medium measured after 14 days by crystal violet staining method relative to control; assay type: functional; procedure, shortened: as §2
A549 [17] = test: Antiproliferative activity against human A549 cells assessed as effect on population doubling at 0.4 uM up to 42 days; assay type: functional, cell-based; procedure, shortened: as §5
A549 [18] = test: Binding affinity to human TERT promoter DNA sequence in human A549 cells assessed as inhibition of telomerase-mediated MTS primer extension after 24 hrs by fluorescence-based TRAP assay; assay type: cell-based
Procedure, shortened: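 A549 cells exposed to compound for 24 h, lysed in CHAPS buffer, protein measured by Bradford. 6 µg lysate protein used as telomerase source in fluorescent TRAP with MTS primer (no G-quadruplex motif), with no phenol-chloroform step. FAM-primer PCR, native PAGE, fluorescence quantified. Mean ± SD of three experiments.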

Homo sapiens [19] = organism: Homo sapiens; test: Binding affinity to human TERT2 5'-GGGGGCTGGGCCGGGGACCCGGGAGGGGTCGGGACGGGGCGGGG-3' DNA assessed as induction of intermolecular G-quadruplex formation at 8 to 32 uM after 10 hrs by PAGE analysis; procedure, shortened: as §1
Homo sapiens [20] = organism: Homo sapiens; test: Binding affinity to human TERT1 5'-AAGGGGAGGGGCTGGGAGGGCCCGGA-3' DNA assessed as induction of intramoleculsr G-quadruplex formation after 10 hrs by PAGE analysis; procedure, shortened: as §1
A549 [21] = test: Antiproliferative activity against human A549 cells assessed as decrease in cell viability at 0.4 uM after 42 days; assay type: functional, cell-based; procedure, shortened: as §5
A549 [22] = test: Cytotoxicity against human A549 cells assessed as colony formation at 0.8 uM incubated for 6 days followed by subculturing in compound-free medium measured after 14 days by crystal violet staining method relative to control; assay type: functional; procedure, shortened: as §2
A549 [23] = test: Cytotoxicity against human A549 cells assessed as colony formation at 0.4 uM incubated for 6 days followed by subculturing in compound-free medium measured after 14 days by crystal violet staining method relative to control; assay type: functional; procedure, shortened: as §2
A549 [24] = test: Binding affinity to human TERT promoter DNA sequence in human A549 cells assessed as telomere restriction fragment length at 0.8 uM after 6 days by TeloTAGGG-based chemiluminescence assay (reference value: 3.6 kb); assay type: cell-based; procedure, shortened: as §6
A549 [25] = test: Binding affinity to human TERT promoter DNA sequence in human A549 cells assessed as telomere restriction fragment length at 0.8 uM after 18 days by TeloTAGGG-based chemiluminescence assay (reference value: 3.6 kb); assay type: cell-based; procedure, shortened: as §6
A549 [26] = test: Cytotoxicity against human A549 cells assessed as reduction in colony formation incubated for 24 days followed by subculturing in compound-free medium measured after 14 days by crystal violet staining method; assay type: functional, cell-based; procedure, shortened: as §2
A549 [27] = test: Antiproliferative activity against human A549 cells assessed as decrease in population doubling at 0.8 uM after 18 days; assay type: functional, cell-based; procedure, shortened: as §5

SMILES: CCN(CC)CCN1C(=O)c2ccc3c4cccc5c(N6CCNCC6)ccc(c6ccc(c2c36)C1=O)c54
- Activity (Homo sapiens [1]): Dose-dependent effect
- Activity (A549 [2]): 35%
- Activity (A549 [3]): Active
- Activity (A549 [4]): 37%
- Activity (Homo sapiens [5]): Active
- Activity (A549 [6]): Dose-dependent effect
- Activity (A549 [7]): Active
- Activity (A549 [8]): Active
- Activity (A549 [9]): 2.9 kilobase
- IC50 [10]: 800 nM
- inhibition [10]: Dose-dependent effect
- Activity (A549 [11]): 3.5 kilobase
- Activity (A549 [12]): 3.2 kilobase
- Activity (A549 [13]): 3.6 kilobase
- Activity (A549 [14]): Active
- Activity (A549 [15]): 73%
- Activity (A549 [16]): 60%
- Activity (A549 [17]): inactive
- Activity (A549 [18]): Dose-dependent effect
- Activity (Homo sapiens [19]): Active
- Activity (Homo sapiens [20]): Dose-dependent effect
- Activity (A549 [21]): inactive
- Activity (A549 [22]): 100%
- Activity (A549 [23]): 100%
- Activity (A549 [24]): 3.6 kilobase
- Activity (A549 [25]): 3.5 kilobase
- Activity (A549 [26]): Dose-dependent effect
- Activity (A549 [27]): Active
